Reference: the RNAGym collection of RNA variant scans (doi:10.1126/science.aae0568)
Fewer inactive variants are shown than the library holds.

B1: tRNA (parent)
chain: GUUCCGUUGGCGUAAUGGUAACGCGUCUCCCUCCUAAGGAGAAGACUGCGGGUUCGAGUCCCGUACGGAACG

Variants of: B1
Test: yeast fitness relative to wild type (ratio to wild type); higher = fitter; tRNA-Arg(CCU), competitive growth, 37 C, YPD
In short: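 Genotype frequency changes were the basis for Darwinian fitness relative to wild type. The frequencies came from 100-nucleotide paired-end sequencing of gene amplicons from the start population and each end population of pooled yeast strains with tRNA-Arg(CCU) gene variants at the native locus. Competition ran in YPD at 37°C for 24 hours in six replicates, genotypes needed ≥ 100 starting reads, and estimates < 0.5 were set to 0.5.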

| Variant | yeast fitness |
| --- | --- |
| GUUCCGUUGGCGUAAUGGUAACGCGACUCCCUCCUAAGGAGAAGACUGCGGGUUCGCGUCGCGUACAGUACG [U26A A57C C61G G67A A69U] | ≤ 0.5 |
| GUUCCGUUGGCGUAAUGGUAACGCGACUCCCUCCUAAGGAGAAGACUGCGGGUUCGCGUCCCGUACAGUACG [U26A A57C G67A A69U] | 0.58 |
| GUUCCGUUGGCGUAAUGGUAACGCGACUCCCUCCUAAGGAGAAGACUGCGGGUUCGGGUUCCGUACGGAACG [U26A A57G C60U] | ≤ 0.5 |
| GUUCCGUUGGCGUAAUGGUAACGCGACUCCCUCCUAAGGAGAAGACUGCGGGUUCGAGUCCCGUCCGGAACG [U26A A65C] | 0.946 |
| GUUCCGUUGGCGUAAUGGUAACGCGACUCCCUCCUAAGGAGAAGACUGCGGGUUCGAGUCCCGUACGGAGCG [U26A A70G] | 0.924 |
| GUUCCGUUGGCGUAAUGGUAACGCGAAACCCUCUUAAGGAGAAGACUGCGGGUUCGAGUCCCGUACGGAACG [U26A C27A U28A C34U] | ≤ 0.5 |
| GUUCCGUUGGCGUAAUGGUAACGCGAAACCCUCUUAAGGAGAAGACUGCGGGUUCGAGUCCCGUACGACACG [U26A C27A U28A C34U G68A A69C] | 0.534 |
| GUUCCGUUGGCGUAAUGGUAACGCGAUUCCCUCCUAAGGAGAAGACUGCGGGUUCGAGUCCCGUACGGAACG [U26A C27U] | 0.919 |
| GUUCCGUUGGCGUAAUGGUAACGCGAUUCCCUCCUAAGGAGAAGACUGCGGGUUCGAGUCCCGUGCGGAACG [U26A C27U A65G] | 1 |
| GUUCCGUUGGCGUAAUGGUAACGCGAUUCCCUCCUAAGGAGAAGACUGCGGGUUCGAGUCCCGUGCGGGACG [U26A C27U A65G A69G] | 0.669 |
| GUUCCGUUGGCGUAAUGGUAACGCGAUUACCUCCUAAGGAGAAGACUGCGGGUUCGAGUCCCGUGCGCAACG [U26A C27U C29A A65G G68C] | ≤ 0.5 |
| GUUCCGUUGGCGUAAUGGUAACGCGACUGCCUCCUAAGGAGAGGUCUGCGGGUUCGAGUCCCGUACGGAACG [U26A C29G A43G A45U] | ≤ 0.5 |
| GUUCCGUUGGCGUAAUGGUAACGCGACUUCUUCCUAAGGAGAAGACUACGGGUUCGAGUCCCGUACGGAACG [U26A C29U C31U G48A] | 0.596 |
| GUUCCGUUGGCGUAAUGGUAACGCGACUUCCUUCUAAGGAGAAGACUGCGGGUUCGAGUCCGGUACGGAACG [U26A C29U C33U C62G] | 1.09 |
| GUUCCGUUGGCGUAAUGGUAACGCGACUCACUCCUACGGAGAUGACUGCGCGUUCGAGUCCCGUACGGAACG [U26A C30A A37C A43U G51C] | 0.595 |
| GUUCCGUUGGCGUAAUGGUAACGCGACUCACUCAUAAGGAGAAGCCUGCGGGUUCGAGUCCCGUACGGAACG [U26A C30A C34A A45C] | ≤ 0.5 |
| GUUCCGUUGGCGUAAUGGUAACGCGACUCACUCAUAAGGAGAAGACUCCGGGUUCGAGUCCCGUACGGAACG [U26A C30A C34A G48C] | 0.583 |
| GUUCCGUUGGCGUAAUGGUAACGCGACUCGCUCCUACGGAGAAGACUGCGGGUUCGAGUCCCGUACGGCACG [U26A C30G A37C A69C] | ≤ 0.5 |
| GUUCCGUUGGCGUAAUGGUAACGCGACUCGCUCCUACGGAGAAGACUGCGGGUUCGAGACCCGUACGGAACG [U26A C30G A37C U59A] | ≤ 0.5 |

| Variant | yeast fitness |
| --- | --- |
| GUUCCGUUGGCGUAAUGGUAACGCGACUCCAUCCUAAGGAGGAGACUGCGGGUUGGAGUCCCGUACGGAACG [U26A C31A A42G C55G] | ≤ 0.5 |
| GUUCCGUUGGCGUAAUGGUAACGCGACUCCGUCCUAAGGAGAAGACUGCGGGUUCGAGUCCCGUACGGAACG [U26A C31G] | 0.942 |
| GUUCCGUUGGCGUAAUGGUAACGCGACUCCGUCCUAAGGAGAAGACUGCGGGUUCGAGUCCCCUACGGAACG [U26A C31G G63C] | ≤ 0.5 |
| GUUCCGUUGGCGUAAUGGUAACGCGACUCCUUCCUAAGGAGAAGACUGCGGGUUCGAGUCCCGUCCGGAACG [U26A C31U A65C] | 0.691 |
| GUUCCGUUGGCGUAAUGGUAACGCGACUCCUUCCUAAGGAGAAGACUACGGGUUCGAGUCCCGUACGGAACG [U26A C31U G48A] | 0.998 |
| GUUCCGUUGGCGUAAUGGUAACGCGACUCCUUCCUAAGGAGAAGACUACGGGUUCGAGUCCCGUGCGGAACG [U26A C31U G48A A65G] | 0.683 |
| GUUCCGUUGGCGUAAUGGUAACGCGACUCCCUACUAAGGAGAAGCCUGCGGGUUCGAGUCCCGUACGGAACG [U26A C33A A45C] | 0.55 |
| GUUCCGUUGGCGUAAUGGUAACGCGACUCCCUACUAAGGAGAAGCCUGCGGGUUCGAGUCCCGUUCCGAACG [U26A C33A A45C A65U G67C] | ≤ 0.5 |
| GUUCCGUUGGCGUAAUGGUAACGCGACUCCCUAGUAAGGAGAAGACUGCGGGUUCGAGUCCCGUACGGAACG [U26A C33A C34G] | 0.644 |
| GUUCCGUUGGCGUAAUGGUAACGCGACUCCCUUCUAAGGAGAAGACUGCGGGCUCGAGUCCCGUACGGAACG [U26A C33U U53C] | 0.54 |
| GUUCCGUUGGCGUAAUGGUAACGCGACUCCCUCGUAAGGAGAUGACUGAGGGUUCGAGUCCCGUACGGAACG [U26A C34G A43U C49A] | ≤ 0.5 |
| GUUCCGUUGGCGUAAUGGUAACGCGACUCCCUCGUAAGGAGAAGACUGAGGGCUCGAGUCCCGUACGGUACG [U26A C34G C49A U53C A69U] | ≤ 0.5 |
| GUUCCGUUGGCGUAAUGGUAACGCGACUCCCUCGUAAGGAGAAGACUGCGGGUUCAAGUCCCGUACGGAACG [U26A C34G G56A] | 0.565 |
| GUUCCGUUGGCGUAAUGGUAACGCGACUCCCUCUUAAGGAGAUGACUGCGGGUUCGAGUCCCGUAGGGAACG [U26A C34U A43U C66G] | 0.628 |
| GUUCCGUUGGCGUAAUGGUAACGCGACUCCCUCCUAAGGAGAAGAAUGCGGGUUCGAGUCCGGUACGGAACG [U26A C46A C62G] | 0.797 |
| GUUCCGUUGGCGUAAUGGUAACGCGACUCCCUCCUAAGGAGAAGACUGGGGGUUCUAGUCCCGUACGGAACG [U26A C49G G56U] | ≤ 0.5 |
| GUUCCGUUGGCGUAAUGGUAACGCGACUCCCUCCUAAGGAGAAGACUGCGGGUUAGAGUCCCGUACGCAACG [U26A C55A G68C] | ≤ 0.5 |
| GUUCCGUUGGCGUAAUGGUAACGCGACUCCCUCCUAAGGAGAAGACUGCGGGUUCGAGUACCGUACGGAACG [U26A C60A] | 0.787 |
| GUUCCGUUGGCGUAAUGGUAACGCGACUCCCUCCUAAGGAGAAGACUGCGGGUUCGAGUCACGUUCGGAACG [U26A C61A A65U] | 0.686 |
